Measured values reported in ChEMBL document CHEMBL5038600, “Discovery of M-1121 as an Orally Active Covalent Inhibitor of Menin-MLL Interaction Capable of Achieving Complete and Long-Lasting Tumor Regression” (J Med Chem, 2021).
The source made the active and inactive calls. The rule behind the calls is not given here.

Key:
Menin (Homo sapiens) [1] = biological target: T1, Menin (Homo sapiens) (UniProt O00255); test: Binding affinity to recombinant human menin protein assessed as covalent complex formation incubated for 10 mins by LC/MS analysis; design: concentration or dose not given beside the values
T1 sequence (whole entry): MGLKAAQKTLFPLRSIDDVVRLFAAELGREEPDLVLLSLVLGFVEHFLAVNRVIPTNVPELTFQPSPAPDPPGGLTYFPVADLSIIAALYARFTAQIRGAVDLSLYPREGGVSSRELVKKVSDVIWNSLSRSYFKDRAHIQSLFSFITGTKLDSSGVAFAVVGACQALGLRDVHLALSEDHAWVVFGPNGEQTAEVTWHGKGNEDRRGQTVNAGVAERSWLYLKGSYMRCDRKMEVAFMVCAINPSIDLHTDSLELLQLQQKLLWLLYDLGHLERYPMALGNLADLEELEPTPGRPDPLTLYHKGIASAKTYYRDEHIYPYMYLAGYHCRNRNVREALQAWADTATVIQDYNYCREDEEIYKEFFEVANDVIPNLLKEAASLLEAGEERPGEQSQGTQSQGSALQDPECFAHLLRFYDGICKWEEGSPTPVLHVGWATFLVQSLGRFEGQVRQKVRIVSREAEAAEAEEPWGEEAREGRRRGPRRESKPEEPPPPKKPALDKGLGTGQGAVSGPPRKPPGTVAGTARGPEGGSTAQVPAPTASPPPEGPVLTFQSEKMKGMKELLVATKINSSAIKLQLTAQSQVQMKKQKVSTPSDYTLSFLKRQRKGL

Menin (Homo sapiens) [2] = biological target: T1, Menin (Homo sapiens); test: Binding affinity to recombinant human menin protein assessed as covalent complex formation measured after overnight incubation by LC/MS analysis; design: concentration or dose not given beside the values
K562 = test: Anti-proliferative activity against human K562 cells harboring MLL wild-type protein assessed as cell growth inhibition measured after 4 days by Cell Titre Glo Luminescent Cell viability assay; assay type: functional, cell-based; settings: K562, 96 h
Outline: (§1)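 Leukemia lines plated in triplicate in RPMI 1640 at 37 °C, 5% CO2. 9-point dose response from 10 μM top concentration with 1:3 serial dilutions, 0.1% DMSO final; DMSO vehicle control column. Cellular ATP read by CellTiter-Glo at day 0 and after 4 days. Averages from three independent experiments.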

[3] = GSH reactivity in pH 7.4 assessed as conjugation half life at pH 7.4; assay type: physicochemical
[4] = Tmax in C57BL/6 mouse at 5 mg/kg, po; assay type: ADME, organism-based; settings: in vivo
Outline: (§2)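 Female C57BL/6 mice, single oral dose of 5 mg/kg in 0.5% methyl cellulose + 0.2% Tween 80 (w/w). Bioavailability is calculated against the 1 mg/kg IV arm.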

MV4-11 [5] = test: Suppression of HOXA9 gene expression in human MV4-11 cells at 10 nM measured after 24 hrs by qRT-PCR analysis; assay type: functional, cell-based
[6] = Protein binding in mouse plasma at 1 uM incubated for 5 hrs by liquid chromatography-tandem mass spectrometry; assay type: ADME, cell-free
Outline: (§3)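 Equilibrium dialysis: plasma spiked at 1 μM against dialysis buffer, shaken 5 h at 37 °C, with warfarin and quinidine (1 μM) as controls. Samples matrix-matched, quenched with acetonitrile containing imipramine internal standard, and analysed by LC-MS/MS. Percent bound computed from peak area ratios.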

KOPN-8 = test: Anti-proliferative activity against human KOPN-8 cells harboring MLL/ENL fusion protein assessed as cell growth inhibition measured after 4 days by Cell Titre Glo Luminescent Cell viability assay; assay type: functional, cell-based; settings: KOPN-8, 96 h; outline: as §1
[7] = Toxicity in SCID mouse xenografted with human MV4-11 cells assessed as change weight loss at 300 mg/kg, po qd administered daily for 15 days; assay type: organism-based; settings: in vivo, 360 h, time 15 day
Outline: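 Female C.B-17 SCID mice, 5–6 weeks old, implanted subcutaneously in the right flank with 5×10^6 MV4;11 cells in 1:1 Matrigel. Randomized at about 200 mm3. Dosed 300 mg/kg by oral gavage once daily for 15 days in 0.5% MC (400 cP) + 0.2% Tween 80 at 10 mL/kg. Body weight measured daily; caliper volume (0.5×W×W×L) three times weekly.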

[8] = Toxicity in SCID mouse xenografted with human MV4-11 cells assessed as signs of toxicity at 100 mg/kg, po administered daily for 26 days; assay type: organism-based; settings: in vivo, 624 h, time 26 day
Outline: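 Female C.B-17 SCID mice bearing subcutaneous MV4;11 flank tumors (5×10^6 cells with Matrigel 1:1), treated once tumors averaged about 100 mm3. Dosed 100 mg/kg daily by oral gavage for 26 days in 0.5% MC + 0.2% Tween 80 vehicle. Body weight measured daily.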

[9] = Protein binding in human plasma at 1 uM incubated for 5 hrs by liquid chromatography-tandem mass spectrometry; assay type: ADME, cell-free; outline: as §3
[10] = AUC (0 to infinity) in C57BL/6 mouse at 1 mg/kg, iv; assay type: ADME, organism-based; design: time infinity, route intravenous, dose 1 mg/kg; settings: in vivo
Outline: (§4)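 Female C57BL/6 mice, single IV dose of 1 mg/kg given as a solution in 10% NMP, 10% Solutol HS15 and 80% saline. Parameters come from the plasma concentration–time profile.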

[11] = Oral bioavailability in C57BL/6 mouse at 5 mg/kg; assay type: ADME, organism-based; settings: in vivo; outline: as §2
SEM cells = test: Anti-proliferative activity against human SEM cells harboring MLL/AF4 fusion protein assessed as cell growth inhibition measured after 4 days by Cell Titre Glo Luminescent Cell viability assay; assay type: functional, cell-based; settings: 96 h; outline: as §1
MV4-11 [12] = test: Suppression of MEIS1 gene expression in human MV4-11 cells at 30 nM measured after 24 hrs by qRT-PCR analysis; assay type: functional, cell-based
MV4-11 [13] = test: Anti-tumor activity against luciferase-tagged human MV4-11 cells xenografted in NCG mouse assessed as reduction in number of CD45+/CD33+ cells at 150 mg/kg, po administered daily for 4 days measured after 48 hrs by flow cytometry; assay type: functional, organism-based; settings: time 4.0 day
Outline: (§5)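 Female NCG mice, 5–6 weeks old, given 5×10^6 luciferase-tagged MV4;11 cells IV via tail vein. Randomized at log-phase disease (day 27). Dosed 150 mg/kg oral gavage daily for 4 days in MC/Tween 80 vehicle. Read-outs 48 h after the last dose, five mice per group, mean ± SEM: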

[14] = Volume of distribution at steady state in C57BL/6 mouse at 1 mg/kg, iv; assay type: ADME, organism-based; settings: in vivo, read-out: Vdss; outline: as §4
[15] = AUC (0 to infinity) in C57BL/6 mouse at 5 mg/kg, po; assay type: ADME, organism-based; design: route oral, time infinity, dose 5 mg/kg; settings: in vivo; outline: as §2
MV4-11 [16] = test: Anti-tumor activity against luciferase-tagged human MV4-11 cells xenografted in NCG mouse assessed as decreased intensity of whole body bioluminescence signal at 150 mg/kg, po administered daily for 4 days measured after 48 hrs by bioluminescence analysis; assay type: functional, organism-based; settings: time 4.0 day; outline: as §5
HL-60 = test: Anti-proliferative activity against human HL-60 cells harboring MLL wild-type protein assessed as cell growth inhibition measured after 4 days by Cell Titre Glo Luminescent Cell viability assay; assay type: functional, cell-based; settings: HL-60, 96 h; outline: as §1
[17] = Anti-proliferative activity against human OCI-AML-4 cells harboring MLL-ENL fusion protein assessed as cell growth inhibition measured after 4 days by Cell Titre Glo Luminescent Cell viability assay; assay type: functional, cell-based; settings: OCI-AML-4, 96 h; outline: as §1
Menin (Homo sapiens) [18] = biological target: T1, Menin (Homo sapiens); test: Binding affinity to recombinant human menin protein assessed as covalent complex formation incubated for 30 mins by LC/MS analysis; design: concentration or dose not given beside the values
MV4-11 [19] = test: Anti-proliferative activity against human MV4-11 cells harboring MLL/AF4 fusion protein assessed as cell growth inhibition measured after 4 days by Cell Titre Glo Luminescent Cell viability assay; assay type: functional, cell-based; settings: MV4-11, 96 h

C=CC(=O)N1C[C@@H]2C[C@H]1CN2S(=O)(=O)c1ccc(N2CC(CN3CCC([C@@](CN4CCC4)(c4cccc(F)c4)[C@H]4CCC[C@@H]4NC(=O)OC)CC3)(OC)C2)cc1
Activity (Menin (Homo sapiens) [1]): 27%
Activity (Menin (Homo sapiens) [2]): 100%
IC50 (K562): > 10000 nM
t1/2 [3]: 1.48 h
Tmax [4]: 2 h
inhibition (MV4-11 [5]): Active
PPB [6]: 99.3%
IC50 (KOPN-8): 110 nM
Activity [7]: Non-Toxic
Activity [8]: Non-Toxic
PPB [9]: 90.7%
AUC(0-inf) [10]: 17600 ng·h/mL
F [11]: 49.4%
IC50 (SEM cells): 51 nM
inhibition (MV4-11 [12]): Active
Activity (MV4-11 [13]): Active
Vd [14]: 0.33 L/kg
AUC(0-inf) [15]: 43600 ng·h/mL
Activity (MV4-11 [16]): Active
IC50 (HL-60): > 10000 nM
IC50 [17]: 3 nM
Activity (Menin (Homo sapiens) [18]): 59%
IC50 (MV4-11 [19]): 10.3 nM
